Assay results from different studies.
Each line is one published result; the experiments were not run side by side.
ABL1 T315I non-phosphorylated: Tyrosine-protein kinase ABL1, non-phosphorylated (ABL1, Homo sapiens, UniProt P00519, T315I)
ABL1 H396P phosphorylated: Tyrosine-protein kinase ABL1, phosphorylated (ABL1, Homo sapiens, UniProt P00519, H396P)
ABL1 Q252H phosphorylated: Tyrosine-protein kinase ABL1, phosphorylated (ABL1, Homo sapiens, UniProt P00519, Q252H)
ABL1 non-phosphorylated: Tyrosine-protein kinase ABL1, non-phosphorylated (ABL1, Homo sapiens, UniProt P00519)
ABL1 T315I phosphorylated: Tyrosine-protein kinase ABL1, phosphorylated (ABL1, Homo sapiens, UniProt P00519, T315I)
ABL1 H396P non-phosphorylated: Tyrosine-protein kinase ABL1, non-phosphorylated (ABL1, Homo sapiens, UniProt P00519, H396P)
ABL1 phosphorylated: Tyrosine-protein kinase ABL1, phosphorylated (ABL1, Homo sapiens, UniProt P00519)
ABL1 Q252H non-phosphorylated: Tyrosine-protein kinase ABL1, non-phosphorylated (ABL1, Homo sapiens, UniProt P00519, Q252H)
ABL1 T315I: Tyrosine-protein kinase ABL1 (ABL1, Homo sapiens, UniProt P00519, T315I)
ABL1 F317L phosphorylated: Tyrosine-protein kinase ABL1, phosphorylated (ABL1, Homo sapiens, UniProt P00519, F317L)
ABL1 M351T phosphorylated: Tyrosine-protein kinase ABL1, phosphorylated (ABL1, Homo sapiens, UniProt P00519, M351T)
ABL1 Y253F phosphorylated: Tyrosine-protein kinase ABL1, phosphorylated (ABL1, Homo sapiens, UniProt P00519, Y253F)

O=C(NCC1CCOCC1)c1n[nH]cc1NC(=O)c1c(F)cccc1F — remaining binding (ABL1 T315I non-phosphorylated; binding, competition with immobilised ligand; 1 µM): 90%
O=C(c1ccc(Nc2nccc(-c3cc4ccccc4s3)n2)cc1)N1CCC(N2CCCC2)CC1 — remaining binding (ABL1 H396P phosphorylated; binding, competition with immobilised ligand; 1 µM): 13%
Nc1c(C(=O)NCc2ccc(C(=O)NCCCC3CCCCC3)cc2)cnn1-c1ccccc1 — remaining binding (ABL1 Q252H phosphorylated; cell-free assay, competition with immobilised ligand; 0.1 µM): 98%
CN(C)c1ncc(F)c(-c2cnn3ncccc23)n1 — remaining binding (ABL1 non-phosphorylated; binding, competition with immobilised ligand; 1 µM): 89%
N#Cc1ccccc1CSc1nnc2c(n1)[nH]c1ccccc12 — remaining binding (ABL1 T315I phosphorylated; binding, competition with immobilised ligand; 10 µM): 92%
O=C(O)[C@H]1[C@H](Cn2nnc3ccccc3c2=O)CC[C@@H]1C(=O)c1ccc(OCCC2CCOCC2)cc1 — remaining binding (ABL1 H396P non-phosphorylated; cell-free assay, competition with immobilised ligand; 1 µM): 94%
CC1CCCN1c1nccc(-c2cnn3ncccc23)n1 (centres unmarked) — remaining binding (ABL1 phosphorylated; binding; 1 µM): 96%
Nc1ncc2c(n1)-c1c([nH]c3ccc(C#CC4CC4)cc13)CCCC2 — remaining binding (ABL1 T315I phosphorylated; binding, competition with immobilised ligand; 1 µM): 97%
O=C(NS(=O)(=O)c1ccc(NCC2CCOCC2)c([N+](=O)[O-])c1)c1ccc(N2CCN(Cc3ccc(C(F)(F)F)cc3-c3ccc(Cl)cc3)CC2)cc1Oc1cnc2[nH]ccc2c1 — remaining binding (ABL1 Q252H non-phosphorylated; cell-free assay, competition with immobilised ligand; 1 µM): 100%
CN(C)c1nccc(-c2cnn3ncccc23)n1 — remaining binding (ABL1 T315I; binding; 1 µM): 80%
C=CC(=O)N1CCC(C(=O)NCC(=O)N2CCN(c3nc(-c4cnc(N)nc4C(F)F)nc(N4CCOCC4)n3)CC2)CC1 — remaining binding (ABL1 H396P phosphorylated; binding, competition with immobilised ligand; 1 µM): 83%
COc1cnc(Nc2cccc(S(N)(=O)=O)c2)nc1N1CCN(c2ccccc2)CC1 — remaining binding (ABL1 Q252H phosphorylated; binding, competition with immobilised ligand; 1 µM): 72%
CCN1CCN(Cc2ccc(C(=O)Nc3ccc(C)c(Oc4ccc5c(c4)CC(=O)N5)c3)cc2C(F)(F)F)CC1 — remaining binding (ABL1 T315I non-phosphorylated; binding, competition with immobilised ligand; 1 µM): 16%
CCOCCn1cc(C(=O)Nc2ccc(-n3nc(-c4cccnc4)cc3C(F)(F)F)cn2)ccc1=O — remaining binding (ABL1 F317L phosphorylated; cell-free assay, competition with immobilised ligand; 1 µM): 79%
C[C@H]1CCN(c2nccc(-c3cnn4ncccc34)n2)C1 — remaining binding (Tyrosine-protein kinase ABL1 (ABL1, Homo sapiens, UniProt P00519, Q252H); binding; 1 µM): 84%
CC(C)(C)c1ccc(-c2nc(CBr)nn2-c2cccc(O)c2)cc1 — remaining binding (ABL1 non-phosphorylated; cell-free assay, competition with immobilised ligand; 10 µM): 82%
CN1CCN(c2ccc(Nc3nccc(-c4ccccc4)n3)cc2C(F)(F)F)CC1 — remaining binding (Tyrosine-protein kinase ABL1 (ABL1, Homo sapiens, UniProt P00519, F317I); binding; 10 µM): 100%
Cc1cnc(Nc2ccc(C(=O)N3CCC(N4CCCC4)CC3)cc2)nc1-c1cc2ccccc2s1 — remaining binding (Tyrosine-protein kinase ABL1, phosphorylated (ABL1, Homo sapiens, UniProt P00519, F317I); binding, competition with immobilised ligand; 1 µM): 57%
N[C@H]1CCN(c2nccc(-c3cnn4ncccc34)n2)C1 — remaining binding (ABL1 non-phosphorylated; binding; 1 µM): 91%
O=C(c1ccc(Nc2ncc(Cl)c(-c3ccc(Cl)s3)n2)cc1)N1CCC(N2CCCC2)CC1 — remaining binding (ABL1 H396P non-phosphorylated; binding, competition with immobilised ligand; 1 µM): 0.35%
O=C(Nc1c[nH]nc1C(=O)NC1CCNCC1)c1cc(F)cc(F)c1 — remaining binding (ABL1 Q252H non-phosphorylated; binding, competition with immobilised ligand; 1 µM): 100%
O=C(c1ccc(Nc2ncc(Cl)c(-c3cc4ccccc4s3)n2)cc1)N1CCC(N2CCCC2)CC1 — remaining binding (ABL1 F317L phosphorylated; binding, competition with immobilised ligand; 1 µM): 54%
COc1ncc2cc3ccccc3nc2c1C#N — remaining binding (ABL1 M351T phosphorylated; cell-free assay, competition with immobilised ligand; 5 µM): 100%
CO[C@H]1CC[C@H](CNc2ccc(S(=O)(=O)NC(=O)c3ccc(N4CCN(CC5=C(c6ccc(Cl)cc6)CC(C)(C)CC5)CC4)cc3Oc3cnc4[nH]ccc4c3)cc2[N+](=O)[O-])CC1 — remaining binding (ABL1 F317L phosphorylated; cell-free assay, competition with immobilised ligand; 1 µM): 83%
CNC(=O)[C@@H]1CC[C@@H](n2c(-c3ccc4cnccc4c3)nc3ccc(C(=O)NCc4cccc(C(N)=O)c4)cc32)C1 — remaining binding (ABL1 Y253F phosphorylated; binding, competition with immobilised ligand; 1 µM): 100%
O=C(NCCCN1CCOCC1)c1ccc(Nc2nccc(-c3cc4ccccc4s3)n2)cc1 — remaining binding (ABL1 M351T phosphorylated; binding, competition with immobilised ligand; 1 µM): 49%
CN1CCN(c2cnc3c(C4CCN(C(=O)c5ccc(OC(F)(F)F)cc5N)CC4)ncnc3c2)CC1 — remaining binding (ABL1 non-phosphorylated; cell-free assay, competition with immobilised ligand; 1 µM): 91%
C[C@@H](c1ccc(-n2cnc3c(N)ncnc32)cc1)N1CCc2nn(C)c(Cc3ccccc3)c2C1=O — remaining binding (ABL1 non-phosphorylated; binding, competition with immobilised ligand; 0.1 µM): 15%
CCc1ccccc1C(=O)Nc1n[nH]c2c(C)c(F)c(C3C(C#N)=C(C)N(C)C(C)=C3C#N)cc12 — remaining binding (ABL1 Q252H non-phosphorylated; cell-free assay, competition with immobilised ligand; 1 µM): 82%
COc1cnc(Nc2cccc(S(N)(=O)=O)c2)nc1N1CCN(c2ccccc2)C(=O)C1 — remaining binding (ABL1 Q252H phosphorylated; binding, competition with immobilised ligand; 1 µM): 87%
O=C(NCCCN1CCOCC1)c1ccc(Nc2ncc(Cl)c(-c3ccc(Cl)s3)n2)cc1 — remaining binding (ABL1 M351T phosphorylated; binding, competition with immobilised ligand; 1 µM): 27%
CN(CCCC(F)(F)F)c1nccc(-c2cnn3ncccc23)n1 — remaining binding (ABL1 T315I; binding; 1 µM): 100%
C[C@@H]1CN(c2cc(-c3n[nH]c4ccc(OC5(C)CC5)cc34)ncn2)C[C@H](C)O1 — remaining binding (ABL1 Y253F phosphorylated; cell-free assay, competition with immobilised ligand; 0.1 µM): 66%
CN(c1nccc(-c2cnn3ncccc23)n1)C1CC1 — remaining binding (ABL1 phosphorylated; binding; 1 µM): 99%
c1cncc(-c2cccc(Nc3nccc(NC4CCCCC4)n3)c2)c1 — remaining binding (ABL1 phosphorylated; binding, competition with immobilised ligand; 10 µM): 32%
